Assay results taken from PMC4834983 (Journal of medicinal chemistry, 2015).
Entries after “also recorded” stand apart in the source; their conditions may differ.

How the values were obtained:
U251MG cells [1] = assay: CyQuant cell proliferation assay; type: cell-based, human
In short: (§1)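 CyQuant DNA-dye proliferation assay on cultured cells after 72 h exposure to test compound. Viability expressed relative to DMSO-treated control cells.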

NIH3T3 cells [2] = assay: CyQuant cell proliferation assay; type: cell-based, mouse; conditions: 5 μM
In short: as §1

pYStat3 = assay: Immunoblotting of pStat3 in treated U251MG cells; type: cell-based, human; conditions: for effect on pStat3 in treated tumor cells: 5 μM, glioma cells, immunoblotting
In short: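 Whole-cell lysates from U251MG cells given test compound at 5 μM for 0–24 h, or at 0–5 μM for 2 h. Immunoblotted for pY705Stat3 and total Stat3, with GAPDH as loading reference.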

Stat3:Stat3 = Stat3:Stat3 (Mus musculus, UniProt P42227); assay: Cell-free EMSA, nuclear extracts pre-incubated with compound, hSIE probe; type: biochemical; conditions: 5 μM, 30 min pre-incubation, NIH3T3/v-Src nuclear extracts
Chain of Stat3:Stat3 (P42227 2-770 limits assumed): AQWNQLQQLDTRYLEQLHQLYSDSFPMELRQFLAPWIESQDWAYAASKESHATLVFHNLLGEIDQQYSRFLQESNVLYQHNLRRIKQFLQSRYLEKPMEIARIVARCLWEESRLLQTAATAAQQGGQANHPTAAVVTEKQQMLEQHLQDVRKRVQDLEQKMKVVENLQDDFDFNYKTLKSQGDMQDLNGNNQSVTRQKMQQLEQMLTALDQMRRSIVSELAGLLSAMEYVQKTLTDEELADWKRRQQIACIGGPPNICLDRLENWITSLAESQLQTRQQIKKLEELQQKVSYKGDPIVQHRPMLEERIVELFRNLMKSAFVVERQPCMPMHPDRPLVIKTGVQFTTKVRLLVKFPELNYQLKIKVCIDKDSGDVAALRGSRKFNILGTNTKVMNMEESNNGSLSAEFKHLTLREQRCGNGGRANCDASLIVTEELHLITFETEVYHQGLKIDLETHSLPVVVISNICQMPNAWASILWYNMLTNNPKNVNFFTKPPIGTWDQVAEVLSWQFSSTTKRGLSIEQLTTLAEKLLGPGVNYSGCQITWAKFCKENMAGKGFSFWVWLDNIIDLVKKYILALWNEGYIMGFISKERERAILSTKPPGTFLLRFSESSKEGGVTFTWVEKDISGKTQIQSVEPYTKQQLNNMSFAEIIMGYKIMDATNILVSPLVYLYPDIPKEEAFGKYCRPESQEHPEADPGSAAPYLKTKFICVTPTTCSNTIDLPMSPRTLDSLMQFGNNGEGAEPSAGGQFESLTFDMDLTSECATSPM

Stat3 = Stat3 DNA-binding activity/EMSA of nuclear extracts from treated glioma cells; type: cell-based, human; conditions: for effect on Stat3 DNA-binding activity in treated tumor cells: 5 μM, glioma cells, EMSA
MCF-7 cells = assay: CyQuant cell proliferation assay; type: cell-based; conditions: Homo sapiens, MCF7, 72 h, read-out: IC50 cell proliferation MCF-7
In short: as §1

[3] = test system: protein tyrosine phosphatase (PTP)1B; assay: Immunoblotting, U251MG glioma cells; type: cell-based, human; conditions: 5 μM
In short: (§2)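 U251MG cells given 5 μM test compound for 0–24 h. Whole-cell lysates of equal total protein immunoblotted for pErk1/2, Erk1/2, pS-Akt, Akt, pJAK2, JAK2, SOCS3 and PTP1B, with β-actin or GAPDH as loading reference.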

U373MG cells = assay: CyQuant cell proliferation assay; type: cell-based; conditions: Homo sapiens, U373 MG, 72 h, read-out: IC50 cell proliferation U373MG
In short: as §1

pErk1/2MAPK [4] = assay: Immunoblotting, U251MG glioma cells; type: cell-based, human; conditions: 5 μM
In short: as §2

pStat1 = assay: Immunoblotting, EGF-stimulated NIH3T3/hEGFR fibroblasts; type: cell-based, mouse; conditions: 5 μM pre-treatment
In short: (§3)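 NIH3T3/hEGFR fibroblasts pretreated with or without 5 μM test compound for 3 h, then stimulated with 1 μg/ml EGF for 12 min. Whole-cell lysates, equal total protein, immunoblotted for pStat1/Stat1, pStat5/Stat5 and pErk1/2/Erk1/2.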

pErk1/2MAPK [5] = assay: as above; type: cell-based, mouse; conditions: 5 μM pre-treatment
In short: as §3

pStat5 = assay: as above; type: cell-based, mouse; conditions: 5 μM pre-treatment
In short: as §3

Stat1:Stat1 = target: T1, Stat1:Stat1 (Mus musculus, UniProt P42225); assay: Cell-free EMSA, EGF-stimulated NIH3T3/hEGFR nuclear extracts; type: biochemical; conditions: 5 μM, 30 min pre-incubation
T1 sequence (P42225 2-749 limits assumed): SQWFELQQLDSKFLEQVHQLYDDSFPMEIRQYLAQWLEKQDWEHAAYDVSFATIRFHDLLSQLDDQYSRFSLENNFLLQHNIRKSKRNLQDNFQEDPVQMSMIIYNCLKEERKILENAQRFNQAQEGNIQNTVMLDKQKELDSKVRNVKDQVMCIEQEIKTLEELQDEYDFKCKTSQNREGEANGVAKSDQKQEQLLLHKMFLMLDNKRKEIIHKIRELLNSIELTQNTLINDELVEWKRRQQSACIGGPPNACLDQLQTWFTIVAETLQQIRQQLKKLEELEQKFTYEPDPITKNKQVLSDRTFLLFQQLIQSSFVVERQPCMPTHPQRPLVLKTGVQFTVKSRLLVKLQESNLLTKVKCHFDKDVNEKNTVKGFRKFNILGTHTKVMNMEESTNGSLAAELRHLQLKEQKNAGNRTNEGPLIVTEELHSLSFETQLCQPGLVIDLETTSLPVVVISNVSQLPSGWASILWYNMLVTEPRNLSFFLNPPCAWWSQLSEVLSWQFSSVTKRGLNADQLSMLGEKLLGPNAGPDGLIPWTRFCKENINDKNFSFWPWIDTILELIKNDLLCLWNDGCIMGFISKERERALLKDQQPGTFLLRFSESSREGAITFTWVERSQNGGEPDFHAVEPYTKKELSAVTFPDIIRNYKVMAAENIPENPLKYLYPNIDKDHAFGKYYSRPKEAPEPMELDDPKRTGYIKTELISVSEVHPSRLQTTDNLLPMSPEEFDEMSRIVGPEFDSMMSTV
In short: (§4)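 Nuclear extracts from EGF-stimulated NIH3T3/hEGFR fibroblasts, containing active Stat1, Stat3 and Stat5, preincubated with 5 μM test compound for 30 min at room temperature. Then incubated 30 min with 32P-labelled probe before EMSA: hSIE (Stat1/Stat3 binding) or MGFe (bovine β-casein element; Stat1/Stat5 binding). STAT:DNA bands quantified as percent of control.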

SF295 cells = assay: CyQuant cell proliferation assay; type: cell-based; conditions: Homo sapiens, SF-295, 72 h, read-out: IC50 cell proliferation SF295
In short: as §1

Stat5:Stat5 = assay: Cell-free EMSA, EGF-stimulated NIH3T3/hEGFR nuclear extracts, MGFe probe; type: biochemical, mouse; conditions: 5 μM, 30 min pre-incubation
In short: as §4

MDA-MB-231 cells = assay: CyQuant cell proliferation assay; type: cell-based, human; conditions: Homo sapiens, MDA-MB-231, 72 h, read-out: IC50 cell proliferation MDA-MB-231
In short: as §1

[6] = test system: suppressors of cytokine signaling (SOCS)3; assay: Immunoblotting, U251MG glioma cells; type: cell-based, human; conditions: 5 μM
In short: as §2

pS-Akt = assay: Immunoblotting, U251MG glioma cells; type: cell-based, human; conditions: 5 μM
In short: as §2

U251MG cells [7] = assay: Apoptosis by PARP or caspase cleavage; type: cell-based, human; conditions: 24 or 48 h
[8] = Cysteamine 1H NMR test for Michael acceptor reactivity; type: physicochemical; conditions: DMSO-d6, 1H NMR
U251MG cells [9] = assay: Immunofluorescence staining/confocal microscopy of mitosis; type: cell-based, human; conditions: 15 h treatment
In short: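 U251MG cells on coverslips synchronised by double thymidine block (2 mM) and released for 9 h. Then given DMSO, 100 nM paclitaxel or 8 μM test compound for 15 h. Fixed in 4% paraformaldehyde, permeabilised with 0.1% digitonin and blocked in 0.2% BSA. Stained with anti-β-tubulin (1:350) and anti-MAP1B (1:300) for 1 h at room temperature, then fluorescent secondaries and DAPI; confocal imaging.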

U251MG cells [10] = assay: Scratch assay for migration; type: cell-based, human; conditions: 5 μM, 19-h treatment
In short: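 Sub-confluent U251MG monolayers wounded with pipette tips and treated once with test compound (0–5 μM) or DMSO vehicle. Cells allowed to migrate into the denuded area over 19 h, then imaged by microscopy at 10×.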

NIH3T3 cells [11] = assay: Colony survival assay; type: cell-based, mouse; conditions: 5 μM or less
In short: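 Cells seeded as single cells at 250 per well and treated once the next day with test compound (0–5 μM) for 72 h. Grown until large colonies were visible: 1 week for NIH3T3, 2 weeks for U251MG. Colonies stained with crystal violet for 4 h and counted.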

pStat3 = assay: Immunoblotting of pStat3 in patient-derived xenograft cells; type: cell-based, human; conditions: 5 μM, 3 h
In short: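 Glioma patient-derived xenograft G22 cells (DMEM, 5–10% heat-inactivated FBS) given 5 μM test compound for 0–24 h. Whole-cell lysates immunoblotted for pStat3 and Stat3, with GAPDH as loading reference.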

G12 cells = assay: Growth of glioma patient-derived xenograft cells in vitro; type: cell-based; conditions: Homo sapiens, read-out: inhibitory activity against G12 cell growth
G22 cells [12] = assay: 3D spheroid assay; type: cell-based, human; conditions: 5 μM, treated once
G22 cells [13] = assay: Growth of glioma patient-derived xenograft cells in vitro; type: cell-based; conditions: Homo sapiens, read-out: inhibitory activity against growth of G22 cells
G10 cells = assay: as above; type: cell-based; conditions: Homo sapiens, read-out: inhibitory activity against growth of G10 cells

## C/C=C(\C)C(=O)OCC1=C2/C(=C\[C@@]3(C)CC[C@](O)(O3)[C@H](C)C[C@@H]2OC(=O)/C(C)=C/C)OC1=O [Compound 38]
U251MG cells [1]; 5 μM
  activity against U251MG cell growth: retained or improved the inhibitory potency
NIH3T3 cells [2]
  effect on NIH3T3 growth: inhibited NIH3T3 growth
pYStat3
  effect on pStat3 in treated tumor cells: suppressed
Stat3:Stat3
  Stat3:Stat3/DNA-binding activity (complexation), cell-free EMSA: diminished
Stat3
  effect on Stat3 DNA-binding activity in treated tumor cells: suppressed
Stat3; Homo sapiens, U-251, read-out: IC50 Stat3 DNA-binding activity in treated cells
  IC50: 0.5 to 2.5 µM

## C/C=C(/C)C(=O)O[C@H]1C[C@@H](C)[C@]2(O)CC[C@](C)(/C=C3/OC(=O)C(COC(C)=O)=C31)O2 [Compound 20]
MCF-7 cells
  IC50: 4.8 to 9.6 µM
[3]
  effect on PTP1B levels: no effects
U373MG cells
  IC50: 6.6 to 8.2 µM
pErk1/2MAPK [4]
  effect on pErk1/2MAPK levels: no effects
pStat1
  effect on EGF-stimulated pStat1 levels: no effect
pErk1/2MAPK [5]
  effect on EGF-stimulated pErk1/2MAPK levels: no effect
pStat5
  effect on EGF-stimulated pStat5 levels: no effect
pYStat3
  effect on pStat3 in treated tumor cells: strongly inhibited
Stat3:Stat3
  Stat3:Stat3/DNA-binding activity (complexation), cell-free EMSA: diminished
Stat1:Stat1
  effect on Stat1:Stat1 activity, cell-free EMSA: weak effects
SF295 cells
  IC50: 7.4 to 18.3 µM
Stat5:Stat5
  effect on Stat5:Stat5 activity, cell-free EMSA: weak effects
MDA-MB-231 cells
  IC50: 5.2 to 9.1 µM
[6]
  effect on SOCS3 levels: no effects
Stat3
  effect on Stat3 DNA-binding activity in treated tumor cells: strongly inhibited
pS-Akt
  effect on pS-Akt levels: no effects

## CN[C@@H]1C[C@H]2O[C@@](C)([C@@H]1OC)n1c3ccccc3c3c4c(c5c6ccccc6n2c5c31)C(=O)NC4 [staurosporine]
U251MG cells [7]
  apoptosis measured by PARP or caspase cleavage: induced apoptosis

## C=C(C)C(=O)O[C@H]1C[C@@H](C)[C@]2(OC)CC[C@](C)(/C=C3/OC(=O)C(COC(C)=O)=C31)O2 [Compound 9]
pYStat3
  effect on pStat3 in treated tumor cells: little impact
Stat3:Stat3
  Stat3:Stat3/DNA-binding activity (complexation), cell-free EMSA: no effect; also recorded: only weakly inhibited
[8]
  Michael acceptor reaction with cysteamine: indicative of Michael acceptor reactions

## CC(=O)O[C@H]1C(=O)[C@@]2(C)[C@H]([C@H](OC(=O)c3ccccc3)[C@]3(O)C[C@H](OC(=O)[C@H](O)[C@@H](NC(=O)c4ccccc4)c4ccccc4)C(C)=C1C3(C)C)[C@]1(OC(C)=O)CO[C@@H]1C[C@@H]2O [paclitaxel, reference compound]
U251MG cells [9]
  chromatid structures and sister-chromatids segregation (mitosis): caused strong defects
U251MG cells [7]
  apoptosis measured by PARP or caspase cleavage: induced apoptosis

## C/C=C(\C)C(=O)O[C@H]1C[C@@H](C)[C@]2(OC)CC[C@](C)(/C=C3/OC(=O)C(COC(C)=O)=C31)O2 [Compound 10]
U251MG cells [10]
  migration into the denuded area: slowed migration
MCF-7 cells
  IC50: 4.8 to 9.6 µM
NIH3T3 cells [11]
  effects on NIH3T3 colony numbers: moderate or none
pStat3
  effect on Phospho-Stat3 in G22 cells: moderate inhibition
[3]
  effect on PTP1B levels: no effects
U373MG cells
  IC50: 6.6 to 8.2 µM
pErk1/2MAPK [4]
  effect on pErk1/2MAPK levels: no effects
G12 cells
  inhibition at 5 µM: 25 to 35%
pStat1
  effect on EGF-stimulated pStat1 levels: no effect
pErk1/2MAPK [5]
  effect on EGF-stimulated pErk1/2MAPK levels: no effect
pStat5
  effect on EGF-stimulated pStat5 levels: no effect
pYStat3
  effect on pStat3 in treated tumor cells: strongly inhibited
Stat3:Stat3
  Stat3:Stat3/DNA-binding activity (complexation), cell-free EMSA: diminished
G22 cells [12]
  3D spheroid growth: modest
Stat1:Stat1
  effect on Stat1:Stat1 activity, cell-free EMSA: weak effects
SF295 cells
  IC50: 7.4 to 18.3 µM
Stat5:Stat5
  effect on Stat5:Stat5 activity, cell-free EMSA: weak effects
MDA-MB-231 cells
  IC50: 5.2 to 9.1 µM
[6]
  effect on SOCS3 levels: no effects
Stat3
  effect on Stat3 DNA-binding activity in treated tumor cells: strongly inhibited
[8]
  Michael acceptor reaction with cysteamine: Michael acceptor reactions have occurred
G22 cells [13]
  inhibition at 5 µM: 45 to 60%
pS-Akt
  effect on pS-Akt levels: no effects
G10 cells
  inhibition at 5 µM: 45 to 60%

## CC(=O)OCC1=C2/C(=C\[C@@]3(C)CC[C@](O)(O3)[C@H](C)C[C@@H]2O)OC1=O [Compound 11]
U251MG cells [9]
  chromatid structures and sister-chromatids segregation (mitosis): minimal effect
pYStat3
  effect on pStat3 in treated tumor cells: weak effect
Stat3:Stat3
  Stat3:Stat3/DNA-binding activity (complexation), cell-free EMSA: diminished
Stat1:Stat1
  effect on Stat1:Stat1 activity, cell-free EMSA: weak effects
Stat5:Stat5
  effect on Stat5:Stat5 activity, cell-free EMSA: weak effects
Stat3
  effect on Stat3 DNA-binding activity in treated tumor cells: weak effect

## C=C1C(=O)O[C@@H]2/C=C(\C)CC/C=C(\C)CC[C@@H]12 [costunolide, reference compound]
U251MG cells [1]; panel of cell lines, Fig. S5E(i)
  cell growth activity, control compounds: poorly-active or non-specific in activity
pYStat3; Fig. S5E(ii)
  Stat3 activity in tumor cells, control compounds: did not inhibit
[8]
  Michael acceptor reaction with cysteamine: formation of diastereomeric Michael adduct mixtures
